According to ChEMBL document CHEMBL1157145, “Cytotoxic activity of proflavine diureas: synthesis, antitumor, evaluation and DNA binding properties of 1',1''-(acridin-3,6-diyl)-3',3''-dialkyldiureas” (Bioorg Med Chem, 2008):
Calls of active or inactive are those of the source. The calls are words filed in the database; no cut-off is given here.

How the values were obtained:
HCT-116 [1] = assay: Cell cycle arrest in human HCT116 cells assessed as accumulation at S phase at 5.10 uM after 48 hrs; type: functional
Method in brief: (§1)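 Cells seeded at 8 · 10^5 per 60 mm dish, allowed to settle 24 h (37 °C, 5% CO2), then exposed to the drug for 24 or 48 h. Adherent plus floating cells (5 · 10^5) were fixed in cold 70% ethanol at −20 °C overnight, treated with RNase A (100 µg/mL) and stained with propidium iodide (20 µg/mL) in Vindelov's solution for 30 min at RT. Flow cytometry used 488 nm excitation, FL-2 at 585 ± 21 nm, and histograms were modelled for G0/G1, S and G2/M fractions.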

HeLa [2] = assay: Cytotoxicity against human HeLa cells after 72 hrs by MTT assay; type: functional, cell-based
HCT-116 [3] = assay: Cell cycle arrest in human HCT116 cells assessed as accumulation at G2/M phase at 5.10 uM after 24 hrs; type: functional; method in brief: as §1
HCT-116 [4] = assay: Antiproliferative activity against human HCT116 cells assessed as increase of floating cells in total cell population at 5.10 uM after 24 hrs; type: functional
Method in brief: (§2)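 Cells seeded (8 · 10^5 per 60 mm dish), allowed to settle 24 h at 37 °C, 5% CO2, then treated with a single concentration for 24 or 48 h. Adherent and floating cells counted by Coulter counter. Total cell number given as % of untreated control; floating cells as % of total cell number.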

HeLa [5] = assay: Cell cycle arrest in human HeLa cells assessed as accumulation at S phase at 7.80 uM after 24 hrs; type: functional; method in brief: as §1
HCT-116 [6] = assay: Induction of DNA fragmentation in human HCT116 cells after 24 hrs; type: functional, cell-based
Method in brief: (§3)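 HCT-116 cells were treated for 24 or 48 h. Adherent and floating cells (5 × 10^5) were pooled, fixed in cold 70% ethanol and held overnight at −20 °C. Samples were treated with RNase A (100 µg/mL) and stained with propidium iodide (20 µg/mL) in Vindelov's solution for 30 min at RT. Flow cytometry used 488 nm excitation with emission at 585 nm. Subdiploid (subG0/G1) particles were scored on a logarithmic scale, with debris gated out on FSC × SSC.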

HCT-116 [7] = assay: Induction of apoptosis in human HCT116 cells at 5.10 uM after 48 hrs; type: functional
Method in brief: (§4)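 After 24 or 48 h of drug exposure, all cells were collected, combining trypsinised adherent cells with floating cells from the medium. Cells (1 × 10^6) were fixed in cold 70% ethanol overnight at −20 °C and stained with DAPI (10 µg/mL) for 30 min in the dark at RT. Under fluorescence microscopy, 300 cells per sample were scored, with condensed or fragmented nuclei counted as apoptotic.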

HeLa [8] = assay: Cytotoxicity against human HeLa cells after 48 hrs by MTT assay; type: functional, cell-based
HCT-116 [9] = assay: Antiproliferative activity against human HCT116 cells assessed as decrease in total cell population at 5.10 uM after 48 hrs; type: functional; design: scale not given: the % may be the effect or the level left; method in brief: as §2
HCT-116 [10] = assay: Induction of apoptosis in human HCT116 cells at 5.10 uM after 24 hrs; type: functional; method in brief: as §4
HCT-116 [11] = assay: Cytotoxicity against human HCT116 cells after 48 hrs by MTT assay; type: functional, cell-based; settings: HCT-116, 48 h
HeLa [12] = assay: Antiproliferative activity against human HeLa cells assessed as increase of floating cells in total cell population at 7.80 uM after 24 hrs; type: functional; method in brief: as §2
HCT-116 [13] = assay: Antiproliferative activity against human HCT116 cells assessed as decrease in total cell population at 5.10 uM after 24 hrs; type: functional; design: scale not given: the % may be the effect or the level left; method in brief: as §2
HeLa [14] = assay: Cell cycle arrest in human HeLa cells assessed as accumulation at S phase at 7.80 uM after 48 hrs; type: functional; method in brief: as §1
HeLa [15] = assay: Antiproliferative activity against human HeLa cells assessed as decrease in total cell population at 7.80 uM after 24 hrs; type: functional; design: scale not given: the % may be the effect or the level left; method in brief: as §2
HCT-116 [16] = assay: Antiproliferative activity against human HCT116 cells assessed as increase of floating cells in total cell population at 5.10 uM after 48 hrs; type: functional; method in brief: as §2
HCT-116 [17] = assay: Cell cycle arrest in human HCT116 cells assessed as accumulation at G0/G1 phase at 5.10 uM after 48 hrs; type: functional
Method in brief: (§5)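 Adherent plus floating cells (5 · 10^5) collected 24 or 48 h after treatment, fixed in cold 70% ethanol at −20 °C overnight, washed in PBS. RNase A (100 µg/mL) and propidium iodide (20 µg/mL) in Vindelov's solution, 30 min at RT. Flow cytometry with 488 nm excitation, emission 585 ± 21 nm; % cells per cycle phase from DNA content histograms.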

HCT-116 [18] = assay: Cell cycle arrest in human HCT116 cells assessed as accumulation at G0/G1 phase at 5.10 uM after 24 hrs; type: functional; method in brief: as §5
HCT-116 [19] = assay: Cell cycle arrest in human HCT116 cells assessed as accumulation at G2/M phase at 5.10 uM after 48 hrs; type: functional; method in brief: as §1
HeLa [20] = assay: Antiproliferative activity against human HeLa cells assessed as increase of floating cells in total cell population at 7.80 uM after 48 hrs; type: functional; method in brief: as §2
HCT-116 [21] = assay: Cell cycle arrest in human HCT116 cells assessed as accumulation at S phase at 5.10 uM after 24 hrs; type: functional; method in brief: as §1
HeLa [22] = assay: Cell cycle arrest in human HeLa cells assessed as accumulation at G2/M phase at 7.80 uM after 48 hrs; type: functional; method in brief: as §1
HeLa [23] = assay: Cell cycle arrest in human HeLa cells assessed as accumulation at G2/M phase at 7.80 uM after 24 hrs; type: functional; method in brief: as §1
HeLa [24] = assay: Induction of apoptosis in human HeLa cells at 7.80 uM after 48 hrs; type: functional; method in brief: as §4
HCT-116 [25] = assay: Cytotoxicity against human HCT116 cells after 72 hrs by MTT assay; type: functional, cell-based; settings: Homo sapiens, HCT-116, 72 h
HeLa [26] = assay: Cell cycle arrest in human HeLa cells assessed as accumulation at G0/G1 phase at 7.80 uM after 48 hrs; type: functional; method in brief: as §1
DNA [27] = assay: Binding affinity to calf thymus DNA at 4 uM by fluorescence spectrophotometric titration; type: nucleic-acid assay; settings: Bos taurus
Method in brief: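 ctDNA sonicated in TE buffer, concentration taken from A260 and given in base pairs. Compound (4 µM) in 0.01 M Tris, pH 7.4, 25 °C titrated with ctDNA (0–55 µM bp) until spectra stopped changing. Excitation 424 nm, slit widths 10 nm; binding constant derived from the change in emission.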

HeLa [28] = assay: Cell cycle arrest in human HeLa cells assessed as accumulation at G0/G1 phase at 7.80 uM after 24 hrs; type: functional; method in brief: as §1
HeLa [29] = assay: Antiproliferative activity against human HeLa cells assessed as decrease in total cell population at 7.80 uM after 48 hrs; type: functional; design: scale not given: the % may be the effect or the level left; method in brief: as §2
DNA [30] = assay: Binding affinity to calf thymus DNA at 50 uM by circular dichroism spectrophotometric titration; type: nucleic-acid assay; settings: Bos taurus
HCT-116 [31] = assay: Induction of DNA fragmentation in human HCT116 cells after 48 hrs; type: functional, cell-based; method in brief: as §3
HeLa [32] = assay: Induction of apoptosis in human HeLa cells at 7.80 uM after 24 hrs; type: functional; method in brief: as §4

Q: For `CCCCCNC(=O)Nc1ccc2cc3ccc(NC(=O)NCCCCC)cc3nc2c1.Cl`, which Activity (HCT-116 [1]) is on record?
A: 22.16%

Q: And the IC50 (HeLa [2])?
A: 13.3 µM

Q: What about the Activity (HCT-116 [3]) of the same molecule?
A: 44.05%

Q: And the Activity (HCT-116 [4])?
A: 78.81%

Q: And the Activity (HeLa [5])?
A: 25.46%

Q: And the Activity (HCT-116 [6])?
A: Active

Q: And the Activity (HCT-116 [7])?
A: 11.33%

Q: And the IC50 (HeLa [8])?
A: 7.78 µM

Q: What about the Activity (HCT-116 [9]) of the same molecule?
A: 21.22%

Q: And the Activity (HCT-116 [10])?
A: 10.67%

Q: And the IC50 (HCT-116 [11])?
A: 5.12 µM

Q: What about the Activity (HeLa [12]) of the same molecule?
A: 3.86%

Q: And the Activity (HCT-116 [13])?
A: 45.85%

Q: What about the Activity (HeLa [14]) of the same molecule?
A: 17.38%

Q: What about the Activity (HeLa [15]) of the same molecule?
A: 87.47%

Q: What about the Activity (HCT-116 [16]) of the same molecule?
A: 88.58%

Q: What about the Activity (HCT-116 [17]) of the same molecule?
A: 40.8%

Q: And the Activity (HCT-116 [18])?
A: 38.62%

Q: What about the Activity (HCT-116 [19]) of the same molecule?
A: 37.04%

Q: And the Activity (HeLa [20])?
A: 3.62%

Q: And the Activity (HCT-116 [21])?
A: 17.34%

Q: What about the Activity (HeLa [22]) of the same molecule?
A: 10.39%

Q: What about the Activity (HeLa [23]) of the same molecule?
A: 13.54%

Q: What about the Activity (HeLa [24]) of the same molecule?
A: 0.89%

Q: What about the IC50 (HCT-116 [25]) of the same molecule?
A: 3.48 µM

Q: What about the Activity (HeLa [26]) of the same molecule?
A: 72.24%

Q: What about the K (DNA [27]) of the same molecule?
A: 1.7 ×10⁵ /M

Q: And the Activity (HeLa [28])?
A: 61%

Q: What about the Activity (HeLa [29]) of the same molecule?
A: 101.34%

Q: What about the Activity (DNA [30]) of the same molecule?
A: Active

Q: And the Activity (HCT-116 [31])?
A: Active

Q: What about the Activity (HeLa [32]) of the same molecule?
A: 1.33%
